Calls of active or inactive are those of the source. No cut-off for these calls is given here.
biological target: CDK2/Cyclin A2 (Homo sapiens, UniProt P24941); assay: Inhibition of CDK2/cyclin A (unknown origin) in presence of [gamma-33P]-ATP […]; type: protein-complex assay; settings: read-out: Ki(app)

SMILES | Ki
Cc1nc(Nc2ccccc2)sc1-c1ccnc(Nc2ccc(N3CCNCC3)cn2)n1 | > 5000 nM

biological target: Cyclin-dependent kinase 7/ cyclin H (Homo sapiens) (UniProt P51946+P50613); assay: (§1) Inhibition of CDK7/cyclin H (unknown origin) in presence of [gamma-33P]-ATP […]; type: protein-complex assay; settings: not given

SMILES | Ki(app)
CC(=O)N1CCN(c2ccc(Nc3nccc(-c4sc(N(C)C5CCCC5)nc4C)n3)nc2)CC1 | inactive

biological target: Cyclin-dependent kinase 7/ cyclin H (Homo sapiens, UniProt P50613); assay: as §1; type: protein-complex assay; settings: read-out: Ki(app)
Sequence (P51946 whole entry): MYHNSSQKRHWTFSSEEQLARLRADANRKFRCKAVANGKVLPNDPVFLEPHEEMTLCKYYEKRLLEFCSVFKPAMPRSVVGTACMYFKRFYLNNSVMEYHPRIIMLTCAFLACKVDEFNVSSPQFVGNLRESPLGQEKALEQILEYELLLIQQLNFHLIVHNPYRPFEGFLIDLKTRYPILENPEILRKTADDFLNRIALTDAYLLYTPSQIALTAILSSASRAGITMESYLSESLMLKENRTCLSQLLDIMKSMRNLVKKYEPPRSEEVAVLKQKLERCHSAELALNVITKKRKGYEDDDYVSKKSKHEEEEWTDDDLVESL
Sequence (P50613 whole entry): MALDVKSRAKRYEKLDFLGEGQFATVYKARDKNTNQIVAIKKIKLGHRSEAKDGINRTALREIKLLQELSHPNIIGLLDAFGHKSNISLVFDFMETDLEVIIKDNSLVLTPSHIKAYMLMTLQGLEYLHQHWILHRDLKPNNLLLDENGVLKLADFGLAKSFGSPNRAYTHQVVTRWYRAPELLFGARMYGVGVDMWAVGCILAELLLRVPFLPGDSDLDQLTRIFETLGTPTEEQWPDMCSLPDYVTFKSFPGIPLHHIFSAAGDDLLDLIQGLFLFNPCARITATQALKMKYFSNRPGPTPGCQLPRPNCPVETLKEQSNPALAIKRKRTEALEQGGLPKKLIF

SMILES | Ki
CC(=O)N1CCN(c2ccc(Nc3nccc(-c4sc(NC5CCCC5)nc4C)n3)nc2)CC1 | 3450 nM
CCN1CCN(c2ccc(Nc3nccc(-c4sc(NC5CCCC5)nc4C)n3)nc2)CC1 | 780 nM
Cc1nc(NC2CCCC2)sc1-c1ccnc(Nc2ccc(N3CCN(C)CC3)cn2)n1 | 865 nM
O=CN1CCN(c2ccc(Nc3nccc(-c4sc(NC5CCCC5)nc4C(F)(F)F)n3)nc2)CC1 | 1900 nM
FC(F)(F)c1nc(NC2CCCC2)sc1-c1ccnc(Nc2ccc(N3CCNCC3)cn2)n1 | 194 nM
Cc1nc(Nc2ccccc2)sc1-c1ccnc(Nc2ccc(N3CCNCC3)cn2)n1 | 1660 nM
Cc1nc(NC(C)C)sc1-c1ccnc(Nc2ccc(N3CCN(C)CC3)cn2)n1 | 760 nM
Cc1nc(NC(C)C)sc1-c1ccnc(Nc2ccc(N3CCNCC3)cn2)n1 | 775 nM
Cc1nc(N(C)C2CCCC2)sc1-c1ccnc(Nc2ccc(N3CCNCC3)cn2)n1 | 3200 nM
CC(=O)N1CCN(c2ccc(Nc3nccc(-c4sc(NC(C)C)nc4C)n3)nc2)CC1 | 4390 nM
CN1CCN(c2ccc(Nc3nccc(-c4sc(NC5CCCC5)nc4C(F)(F)F)n3)nc2)CC1 | 189 nM
CC(=O)N1CCN(c2ccc(Nc3nccc(-c4sc(NC5CCCC5)nc4C(F)(F)F)n3)nc2)CC1 | 2610 nM
Cc1nc(NC2CCCC2)sc1-c1ccnc(Nc2ccc(N3CCCNCC3)cn2)n1 | 282 nM
Cc1nc(NC2CCCC2)sc1-c1nc(Nc2ccc(N3CCNCC3)cn2)ncc1F | 790 nM
Cc1nc(NC2CCCC2)sc1-c1ccnc(Nc2ccc(N3CCC(N)CC3)cn2)n1 | 1190 nM

biological target: CDK9/cyclin T1 (Homo sapiens, UniProt P50750); assay: Inhibition of CDK9/cyclin T1 (unknown origin) in presence of [gamma-33P]-ATP […]; type: protein-complex assay; settings: read-out: Ki(app)
Sequence (O60563 whole entry): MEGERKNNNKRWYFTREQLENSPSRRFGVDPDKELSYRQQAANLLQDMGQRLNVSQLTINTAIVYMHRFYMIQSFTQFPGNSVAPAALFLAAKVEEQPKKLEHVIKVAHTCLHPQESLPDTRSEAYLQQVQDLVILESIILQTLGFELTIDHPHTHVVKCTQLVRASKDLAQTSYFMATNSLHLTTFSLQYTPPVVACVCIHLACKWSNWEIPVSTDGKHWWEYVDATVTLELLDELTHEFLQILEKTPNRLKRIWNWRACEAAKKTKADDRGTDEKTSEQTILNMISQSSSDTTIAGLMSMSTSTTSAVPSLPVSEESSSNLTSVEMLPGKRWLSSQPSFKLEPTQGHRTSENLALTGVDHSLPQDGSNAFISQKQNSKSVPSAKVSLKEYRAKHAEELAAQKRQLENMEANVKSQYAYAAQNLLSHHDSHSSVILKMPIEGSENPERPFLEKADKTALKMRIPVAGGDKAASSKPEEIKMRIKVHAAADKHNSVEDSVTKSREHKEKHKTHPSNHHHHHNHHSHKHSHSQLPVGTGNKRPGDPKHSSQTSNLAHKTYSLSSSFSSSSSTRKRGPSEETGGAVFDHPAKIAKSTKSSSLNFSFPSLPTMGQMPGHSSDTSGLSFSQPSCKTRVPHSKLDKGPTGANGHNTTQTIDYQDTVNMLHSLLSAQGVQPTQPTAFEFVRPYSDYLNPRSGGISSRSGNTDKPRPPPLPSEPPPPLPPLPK
Sequence (P50750 whole entry): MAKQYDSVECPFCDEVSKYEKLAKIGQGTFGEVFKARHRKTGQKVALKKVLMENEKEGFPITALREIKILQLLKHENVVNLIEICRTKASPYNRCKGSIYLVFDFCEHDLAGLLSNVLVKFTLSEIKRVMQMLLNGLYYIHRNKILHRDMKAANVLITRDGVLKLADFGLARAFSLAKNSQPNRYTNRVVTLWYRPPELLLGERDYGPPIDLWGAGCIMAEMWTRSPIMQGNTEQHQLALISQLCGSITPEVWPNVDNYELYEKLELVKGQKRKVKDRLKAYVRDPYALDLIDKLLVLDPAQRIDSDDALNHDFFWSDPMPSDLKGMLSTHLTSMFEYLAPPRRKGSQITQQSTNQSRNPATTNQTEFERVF

SMILES | Ki
O=CN1CCN(c2ccc(Nc3nccc(-c4sc(NC5CCCC5)nc4C(F)(F)F)n3)nc2)CC1 | > 5000 nM
CC(=O)N1CCN(c2ccc(Nc3nccc(-c4sc(N(C)C5CCCC5)nc4C)n3)nc2)CC1 | > 5000 nM
CC(=O)N1CCN(c2ccc(Nc3nccc(-c4sc(NC5CCCC5)nc4C(F)(F)F)n3)nc2)CC1 | > 5000 nM
Cc1nc(NC2CCCC2)sc1-c1ccnc(Nc2ccccn2)n1 | > 5000 nM

tested on: MV4-11; assay: Growth inhibition of human MV4-11 cells after 72 hrs by resazurin assay; type: functional; settings: MV4-11, 72 h
Outline: (§2)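 72 h antiproliferation assay, resazurin read-out for MV4-11 and MTT read-out for MDA-MB-453; values from at least two replicates.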

SMILES | GI50
CC(=O)N1CCN(c2ccc(Nc3nccc(-c4sc(NC5CCCC5)nc4C)n3)nc2)CC1 | 24 nM
CCN1CCN(c2ccc(Nc3nccc(-c4sc(NC5CCCC5)nc4C)n3)nc2)CC1 | 9 nM
Cc1nc(NC2CCCC2)sc1-c1ccnc(Nc2ccc(N3CCN(C)CC3)cn2)n1 | 9 nM
O=CN1CCN(c2ccc(Nc3nccc(-c4sc(NC5CCCC5)nc4C(F)(F)F)n3)nc2)CC1 | 4 nM
FC(F)(F)c1nc(NC2CCCC2)sc1-c1ccnc(Nc2ccc(N3CCNCC3)cn2)n1 | 2 nM
Cc1nc(Nc2ccccc2)sc1-c1ccnc(Nc2ccc(N3CCNCC3)cn2)n1 | 56 nM
Cc1nc(NC(C)C)sc1-c1ccnc(Nc2ccc(N3CCN(C)CC3)cn2)n1 | 75 nM
Cc1nc(NC(C)C)sc1-c1ccnc(Nc2ccc(N3CCNCC3)cn2)n1 | 93 nM
Cc1nc(N(C)C2CCCC2)sc1-c1ccnc(Nc2ccc(N3CCNCC3)cn2)n1 | 285 nM
CC(=O)N1CCN(c2ccc(Nc3nccc(-c4sc(N(C)C5CCCC5)nc4C)n3)nc2)CC1 | 328 nM
CC(=O)N1CCN(c2ccc(Nc3nccc(-c4sc(NC(C)C)nc4C)n3)nc2)CC1 | 2070 nM
CN1CCN(c2ccc(Nc3nccc(-c4sc(NC5CCCC5)nc4C(F)(F)F)n3)nc2)CC1 | 1 nM
CC(=O)N1CCN(c2ccc(Nc3nccc(-c4sc(NC5CCCC5)nc4C(F)(F)F)n3)nc2)CC1 | 12 nM
Cc1nc(NC2CCCC2)sc1-c1ccnc(Nc2ccccn2)n1 | 300 nM
Cc1nc(NC2CCCC2)sc1-c1ccnc(Nc2ccc(N3CCCNCC3)cn2)n1 | 29 nM
Cc1nc(NC2CCCC2)sc1-c1nc(Nc2ccc(N3CCNCC3)cn2)ncc1F | 53 nM
Cc1nc(NC2CCCC2)sc1-c1ccnc(Nc2ccc(N3CCC(N)CC3)cn2)n1 | 13 nM

tested on: MDA-MB-453; assay: Growth inhibition of human MDA-MB-453 cells after 72 hrs by MTT assay; type: functional; settings: MDA-MB-453, 72 h; outline: as §2

SMILES | GI50
CC(=O)N1CCN(c2ccc(Nc3nccc(-c4sc(NC5CCCC5)nc4C)n3)nc2)CC1 | 591 nM
CCN1CCN(c2ccc(Nc3nccc(-c4sc(NC5CCCC5)nc4C)n3)nc2)CC1 | 287 nM
Cc1nc(NC2CCCC2)sc1-c1ccnc(Nc2ccc(N3CCN(C)CC3)cn2)n1 | 130 nM
O=CN1CCN(c2ccc(Nc3nccc(-c4sc(NC5CCCC5)nc4C(F)(F)F)n3)nc2)CC1 | 336 nM
FC(F)(F)c1nc(NC2CCCC2)sc1-c1ccnc(Nc2ccc(N3CCNCC3)cn2)n1 | 81 nM
Cc1nc(Nc2ccccc2)sc1-c1ccnc(Nc2ccc(N3CCNCC3)cn2)n1 | 279 nM
Cc1nc(NC(C)C)sc1-c1ccnc(Nc2ccc(N3CCN(C)CC3)cn2)n1 | 618 nM
Cc1nc(NC(C)C)sc1-c1ccnc(Nc2ccc(N3CCNCC3)cn2)n1 | 31 nM
Cc1nc(N(C)C2CCCC2)sc1-c1ccnc(Nc2ccc(N3CCNCC3)cn2)n1 | 402 nM
CC(=O)N1CCN(c2ccc(Nc3nccc(-c4sc(N(C)C5CCCC5)nc4C)n3)nc2)CC1 | 6860 nM
CC(=O)N1CCN(c2ccc(Nc3nccc(-c4sc(NC(C)C)nc4C)n3)nc2)CC1 | 344 nM
CN1CCN(c2ccc(Nc3nccc(-c4sc(NC5CCCC5)nc4C(F)(F)F)n3)nc2)CC1 | 420 nM
CC(=O)N1CCN(c2ccc(Nc3nccc(-c4sc(NC5CCCC5)nc4C(F)(F)F)n3)nc2)CC1 | 77 nM
Cc1nc(NC2CCCC2)sc1-c1ccnc(Nc2ccccn2)n1 | 4380 nM
Cc1nc(NC2CCCC2)sc1-c1ccnc(Nc2ccc(N3CCCNCC3)cn2)n1 | 102 nM
Cc1nc(NC2CCCC2)sc1-c1nc(Nc2ccc(N3CCNCC3)cn2)ncc1F | 780 nM
Cc1nc(NC2CCCC2)sc1-c1ccnc(Nc2ccc(N3CCC(N)CC3)cn2)n1 | 55 nM

Source: ChEMBL document CHEMBL4004830 (J Med Chem, 2017)
